Measurements: ChEMBL document CHEMBL3244330, “Structure--activity relationships of n-substituted dopamine and 2-amino-6,7-dihydroxy-1,2,3,4-tetrahydronaphthalene analogues: behavioral effects in lesioned and reserpinized mice” (J Med Chem, 1979)
The source made the active and inactive calls. No cut-off for these calls is given here.

Legend:
[1] = test system: Mus musculus; assay: Reversal of reserpine-induced catalepsy in ip dosed Swiss albino (CD1) mouse; assay type: functional
Outline: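 Male Swiss albino CD1 mice, 5 weeks old, got reserpine 5 mg/kg ip, then α-MTM 250 mg/kg ip 17 h later, then the test drug ip 4 h after that. Catalepsy was scored by the rubber-stopper test (time to step off the stopper). At least four doses were used, with ≥8 mice per dose. ED50 was taken from a log-probit plot of percent responders against dose.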

[2] = test system: Mus musculus; assay: Postural effect on caudectomized Swiss albino mouse assessed as latency to onset time of asymmetric postural effect at 29.9 mg/kg, ip; assay type: functional; details: route intraperitoneal
Outline: (§1)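 Male Swiss albino Hale-Stoner mice with a right caudectomy made by suction. A lesion was accepted if the mouse responded to apomorphine 4 weeks after surgery. Compounds were dissolved in 0.9% saline and injected ip at random into groups of six, with a maximum dose of 0.348 mmol/kg. 18 mice were used per compound, and mice were retested after 5–6 day intervals. Onset and duration of the asymmetric posture are reported as mean ± SE from six animals.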

[3] = test system: Mus musculus; assay: Postural effect on caudectomized Swiss albino mouse assessed as latency to onset time of asymmetric postural effect at 59.8 mg/kg, ip; assay type: functional; details: route intraperitoneal; outline: as §1
[4] = test system: Mus musculus; assay: Postural effect on caudectomized Swiss albino mouse assessed as time duration of asymmetric posture at 59.8 mg/kg, ip; assay type: functional; details: route intraperitoneal
Outline: (§2)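 Male Swiss albino Hale-Stoner mice given a right caudectomy by suction. The lesion counted as successful if the mice reacted to apomorphine 4 weeks later. Drug was given ip in 0.9% saline, up to 0.348 mmol/kg, to randomised groups of six, with 5-6 days before reuse. Onset and duration of asymmetric posture are reported as mean ± SE from six animals.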

[5] = test system: Mus musculus; assay: Postural effect on caudectomized Swiss albino mouse assessed as time duration of asymmetric posture at 29.9 mg/kg, ip; assay type: functional; details: route intraperitoneal; outline: as §1
[6] = test system: Mus musculus; assay: Postural effect on caudectomized Swiss albino mouse assessed as time duration of asymmetric posture at 67.8 mg/kg, ip; assay type: functional; details: route intraperitoneal; outline: as §2
[7] = test system: Mus musculus; assay: Postural effect on caudectomized Swiss albino mouse assessed as time duration of asymmetric posture at 45.2 mg/kg, ip; assay type: functional; details: route intraperitoneal; outline: as §1
[8] = test system: Mus musculus; assay: Postural effect on caudectomized Swiss albino mouse assessed as latency to onset time of asymmetric postural effect at 45.2 mg/kg, ip; assay type: functional; details: route intraperitoneal; outline: as §1
[9] = test system: Mus musculus; assay: Postural effect on caudectomized Swiss albino mouse assessed as latency to onset time of asymmetric postural effect at 22.6 mg/kg, ip; assay type: functional; details: route intraperitoneal; outline: as §1
[10] = test system: Mus musculus; assay: Postural effect on caudectomized Swiss albino mouse assessed as time duration of asymmetric posture at 22.6 mg/kg, ip; assay type: functional; details: route intraperitoneal; outline: as §1
[11] = test system: Mus musculus; assay: Postural effect on caudectomized Swiss albino mouse assessed as latency to onset time of asymmetric postural effect at 67.8 mg/kg, ip; assay type: functional; details: route intraperitoneal; outline: as §1
[12] = test system: Mus musculus; assay: Postural effect on caudectomized Swiss albino mouse assessed as latency to onset time of asymmetric postural effect at 858 mg/kg, ip; assay type: functional; details: route intraperitoneal
[13] = test system: Mus musculus; assay: Postural effect on caudectomized Swiss albino mouse assessed as time duration of asymmetric posture at 858 mg/kg, ip; assay type: functional; details: route intraperitoneal
[14] = test system: Mus musculus; assay: Postural effect on caudectomized Swiss albino mouse assessed as latency to onset time of asymmetric postural effect at 90.8 mg/kg, ip; assay type: functional, organism-based; parameters: dose 90.8 mg/kg; outline: as §1
[15] = test system: Mus musculus; assay: Postural effect on caudectomized Swiss albino mouse assessed as latency to onset time of asymmetric postural effect at 96 mg/kg, ip; assay type: functional, organism-based; parameters: dose 96 mg/kg; outline: as §1
[16] = test system: Mus musculus; assay: Postural effect on caudectomized Swiss albino mouse assessed as latency to onset time of asymmetric postural effect at 100.5 mg/kg, ip; assay type: functional, organism-based; parameters: dose 100.5 mg/kg; outline: as §1
[17] = test system: Mus musculus; assay: Postural effect on caudectomized Swiss albino mouse assessed as latency to onset time of asymmetric postural effect at 104.8 mg/kg, ip; assay type: functional, organism-based; parameters: dose 104.8 mg/kg; outline: as §1
[18] = test system: Mus musculus; assay: Postural effect on caudectomized Swiss albino mouse assessed as latency to onset time of asymmetric postural effect at 120 mg/kg, ip; assay type: functional, organism-based; parameters: dose 120 mg/kg; outline: as §1
[19] = test system: Mus musculus; assay: Postural effect on caudectomized Swiss albino mouse assessed as latency to onset time of asymmetric postural effect at 26.3 mg/kg, ip; assay type: functional, organism-based; parameters: dose 26.3 mg/kg; outline: as §1
[20] = test system: Mus musculus; assay: Postural effect on caudectomized Swiss albino mouse assessed as time duration of asymmetric posture at 92 mg/kg, ip; assay type: functional; details: route intraperitoneal; outline: as §2
[21] = test system: Mus musculus; assay: Postural effect on caudectomized Swiss albino mouse assessed as time duration of asymmetric posture at 105.1 mg/kg, ip; assay type: functional; details: route intraperitoneal; outline: as §1
[22] = test system: Mus musculus; assay: Postural effect on caudectomized Swiss albino mouse assessed as latency to onset time of asymmetric postural effect at 52.6 mg/kg, ip; assay type: functional, organism-based; parameters: dose 52.6 mg/kg; outline: as §1
[23] = test system: Mus musculus; assay: Postural effect on caudectomized Swiss albino mouse assessed as latency to onset time of asymmetric postural effect at 78.9 mg/kg, ip; assay type: functional; details: route intraperitoneal; outline: as §1
[24] = test system: Mus musculus; assay: Postural effect on caudectomized Swiss albino mouse assessed as time duration of asymmetric posture at 78.9 mg/kg, ip; assay type: functional; details: route intraperitoneal; outline: as §2
[25] = test system: Mus musculus; assay: Postural effect on caudectomized Swiss albino mouse assessed as latency to onset time of asymmetric postural effect at 92 mg/kg, ip; assay type: functional; details: route intraperitoneal; outline: as §1
[26] = test system: Mus musculus; assay: Reversal of reserpine-induced catalepsy in Swiss albino (CD1) mouse at 0.348 mmol/kg, ip; assay type: functional, organism-based
[27] = test system: Mus musculus; assay: Postural effect on caudectomized Swiss albino mouse assessed as latency to onset time of asymmetric postural effect at 105.1 mg/kg, ip; assay type: functional; details: route intraperitoneal; outline: as §1
[28] = test system: Mus musculus; assay: Postural effect on caudectomized Swiss albino mouse assessed as latency to onset time of asymmetric postural effect at 50.8 mg/kg, ip; assay type: functional; details: route intraperitoneal; outline: as §1
[29] = test system: Mus musculus; assay: Postural effect on caudectomized Swiss albino mouse assessed as time duration of asymmetric posture at 25.4 mg/kg, ip; assay type: functional; details: route intraperitoneal; outline: as §1
[30] = test system: Mus musculus; assay: Postural effect on caudectomized Swiss albino mouse assessed as time duration of asymmetric posture at 50.8 mg/kg, ip; assay type: functional; details: route intraperitoneal; outline: as §2
[31] = test system: Mus musculus; assay: Postural effect on caudectomized Swiss albino mouse assessed as latency to onset time of asymmetric postural effect at 25.4 mg/kg, ip; assay type: functional; details: route intraperitoneal; outline: as §1
[32] = test system: Mus musculus; assay: Postural effect on caudectomized Swiss albino mouse assessed as latency to onset time of asymmetric postural effect at 23.8 mg/kg, ip; assay type: functional; details: route intraperitoneal; outline: as §1
[33] = test system: Mus musculus; assay: Postural effect on caudectomized Swiss albino mouse assessed as latency to onset time of asymmetric postural effect at 71.4 mg/kg, ip; assay type: functional; details: route intraperitoneal; outline: as §1
[34] = test system: Mus musculus; assay: Postural effect on caudectomized Swiss albino mouse assessed as time duration of asymmetric posture at 47.6 mg/kg, ip; assay type: functional; details: route intraperitoneal; outline: as §1
[35] = test system: Mus musculus; assay: Postural effect on caudectomized Swiss albino mouse assessed as time duration of asymmetric posture at 23.8 mg/kg, ip; assay type: functional; details: route intraperitoneal; outline: as §1
[36] = test system: Mus musculus; assay: Postural effect on caudectomized Swiss albino mouse assessed as time duration of asymmetric posture at 71.4 mg/kg, ip; assay type: functional; details: route intraperitoneal; outline: as §2
[37] = test system: Mus musculus; assay: Postural effect on caudectomized Swiss albino mouse assessed as latency to onset time of asymmetric postural effect at 47.6 mg/kg, ip; assay type: functional; details: route intraperitoneal; outline: as §1

Structure (SMILES): Br.CCCN(CCC)C1CCc2cc(O)c(O)cc2C1 (stereo not given)
- ED50 [1]: 1.6 mg/kg
- Time [2]: 2.8 min
- Time [3]: 2 min
- Time [4]: 31.5 min
- Time [5]: 17 min

Structure (SMILES): CCCCN(C)CCc1ccc(O)c(O)c1.Cl
- ED50 [1]: 61 mg/kg
- Time [6]: 2.2 min
- Time [7]: 2.3 min
- Time [8]: 1.3 min
- Time [9]: 0.4 min
- Time [10]: 3.7 min
- Time [11]: 3.1 min

Structure (SMILES): CCCN(CC)CCc1ccc(O)c(O)c1.Cl
- ED50 [1]: 33 mg/kg
- Time [6]: 11.2 min
- Time [7]: 6.3 min
- Time [8]: 3.2 min
- Time [9]: 3.2 min
- Time [10]: 2.3 min
- Time [11]: 3.6 min

Structure (SMILES): N[C@@H](Cc1ccc(O)c(O)c1)C(=O)O [LEVODOPA]
- ED50 [1]: 248 mg/kg
- Time [12]: 17.7 min
- Time [13]: 24 min

Structure (SMILES): CCCCCN(C)CCc1ccc(O)c(O)c1.Cl
- ED50 [1]: 46 mg/kg

Structure (SMILES): CCCCNCCc1ccc(O)c(O)c1
- Activity [14]: inactive

Structure (SMILES): CN(C)CCc1ccc(O)c(O)c1
- Activity [15]: inactive

Structure (SMILES): CCCCCN(CCCC)CCc1ccc(O)c(O)c1
- Activity [16]: inactive

Structure (SMILES): CCCCN(CCCC)CCc1ccc(O)c(O)c1
- Activity [17]: inactive

Structure (SMILES): CCCN(C)CCc1ccc(O)c(O)c1.Cl
- ED50 [1]: 55 mg/kg
- Activity [18]: Active

Structure (SMILES): CCC(C)N(CCc1ccc(O)c(O)c1)C(C)CC.Cl (stereo not given)
- Activity [19]: inactive
- Time [20]: 7 min
- Time [21]: 10.8 min
- Activity [22]: inactive
- Time [23]: 1.8 min
- Time [24]: 7 min
- Time [25]: 5.2 min
- Activity [26]: inactive
- Time [27]: 5 min

Structure (SMILES): CCCN(CCc1ccc(O)c(O)c1)CC(C)C.Cl
- ED50 [1]: 7.4 mg/kg
- Time [28]: 2.6 min
- Time [29]: 18 min
- Time [30]: 39 min
- Time [31]: 2.8 min

Structure (SMILES): CCCN(CCC)CCc1ccc(O)c(O)c1.Cl
- ED50 [1]: 16 mg/kg
- Time [32]: 1.8 min
- Time [33]: 3.1 min
- Time [34]: 13.9 min
- Time [35]: 6.2 min
- Time [36]: 21.9 min
- Time [37]: 3.7 min
